Assay results taken from the array DNA melting data of Ke et al. (doi:10.1101/2024.01.08.574731).

Experiments:
[1] = folding enthalpy; higher = less favourable; fluorescence melt of hairpins on a sequencing array, two-state fit; settings: sodium 0.088 M
How it was run: (§1)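 Hairpins were imaged by Cy3 fluorescence on a sequenced MiSeq flow cell with annealed Cy3 and quencher oligos, in 50 mM Na-HEPES pH 8.0, 25 mM NaCl, in 2.5 °C steps up to 60 °C. Bootstrapped two-state fits of normalised signals gave melting temperature and folding enthalpy. Four replicates were combined by inverse variance, and fitted temperatures were raised by 9.35 °C to match UV melts.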

[2] = melting temperature; fluorescence melt of hairpins on a sequencing array, two-state fit, raised by 9.35 °C to match UV melts; settings: sodium 0.088 M
How it was run: as §1

## GATCCCTAGCGGGATC ((((((....))))))
[1]
  folding enthalpy: -34.5 kcal/mol
[2]
  Tm: 59.1 °C

## GCAGCGCGAAAGCGTCGC ((..(((....)))..))
[1]
  folding enthalpy: -17.5 kcal/mol
[2]
  Tm: 57.1 °C

## GTACCACGAAAGTGATAC (((.(((....))).)))
[1]
  folding enthalpy: -24.3 kcal/mol
[2]
  Tm: 43.7 °C

## GCTAGACGAAAGTCAAGC (((.(((....))).)))
[1]
  folding enthalpy: -30.4 kcal/mol
[2]
  Tm: 52.7 °C

## GATCGATACATCGATC ((((((....))))))
[1]
  folding enthalpy: -46.2 kcal/mol
[2]
  Tm: 55.9 °C

## GATCGCAGGTGCGATC ((((((....))))))
[1]
  folding enthalpy: -39.8 kcal/mol
[2]
  Tm: 68.4 °C

## GGTAGATCGAAAGATACC (((..(((....))))))
[1]
  folding enthalpy: -19 kcal/mol
[2]
  Tm: 33.1 °C

## GATCTGACACAGATC ((((((...))))))
[1]
  folding enthalpy: -35.7 kcal/mol
[2]
  Tm: 48.1 °C

## GTTTGAGGAAACTCAAAC (((((((....)))))))
[1]
  folding enthalpy: -36.8 kcal/mol
[2]
  Tm: 55.8 °C

## GGAAATGGAAACATTTTC (.(((((....))))).)
[1]
  folding enthalpy: -33.7 kcal/mol
[2]
  Tm: 38.5 °C

## GCAAACGAAAGTTTCTGC ((((((....)))..)))
[1]
  folding enthalpy: -14.9 kcal/mol
[2]
  Tm: 33.8 °C

## GCTGACGAAAGTCATAGC ((((((....)))..)))
[1]
  folding enthalpy: -15.9 kcal/mol
[2]
  Tm: 47.1 °C

## GGTGGCGAAAGCCAACC ((((((....))).)))
[1]
  folding enthalpy: -16.9 kcal/mol
[2]
  Tm: 64.5 °C

## GTTTAGTCGAAAGACAAC (((..(((....))))))
[1]
  folding enthalpy: -10.8 kcal/mol
[2]
  Tm: 27.4 °C

## GGACTCGAAAGAGAATCC ((((((....)))..)))
[1]
  folding enthalpy: -12.6 kcal/mol
[2]
  Tm: 28.8 °C

## GTACACACGAAAGTGTAC (((..(((....))))))
[1]
  folding enthalpy: -16.6 kcal/mol
[2]
  Tm: 46.5 °C

## GGTAAGAAATTACC (((((....)))))
[1]
  folding enthalpy: -16 kcal/mol
[2]
  Tm: 34.3 °C

## GCCCTGGGAAACCGGGGC ((((.((....)).))))
[1]
  folding enthalpy: -43.1 kcal/mol
[2]
  Tm: 66.2 °C

## GTCCACGCGAAAGCGGAC (((..(((....))))))
[1]
  folding enthalpy: -12.9 kcal/mol
[2]
  Tm: 45.8 °C

## GTTCGCGCGAAAGCGAAC (((..(((....))))))
[1]
  folding enthalpy: -28.1 kcal/mol
[2]
  Tm: 60.5 °C

## GCGTTGCGAAAGCTAAGC ((.(.((....)).).))
[1]
  folding enthalpy: -26.9 kcal/mol
[2]
  Tm: 59.2 °C

## GATCTGCTCCCAGATC ((((((....))))))
[1]
  folding enthalpy: -37.1 kcal/mol
[2]
  Tm: 47.9 °C

## GTTCTAGCGAAAGCTAAC (((..(((....))))))
[1]
  folding enthalpy: -9.98 kcal/mol
[2]
  Tm: 28.9 °C

## GAGATGCGAAAGCAACTC (((.(((....))).)))
[1]
  folding enthalpy: -23 kcal/mol
[2]
  Tm: 53.9 °C

## GATCAACCTATTGATC ((((((....))))))
[1]
  folding enthalpy: -29 kcal/mol
[2]
  Tm: 41.5 °C

## GATCTACCTTTAGATC ((((((....))))))
[1]
  folding enthalpy: -30.4 kcal/mol
[2]
  Tm: 38.3 °C

## GTGTCCCGAAAGGGTCAC (((.(((....))).)))
[1]
  folding enthalpy: -30.8 kcal/mol
[2]
  Tm: 57.9 °C

## GCGTATTGACGC ((((....))))
[1]
  folding enthalpy: -13.1 kcal/mol
[2]
  Tm: 52.9 °C

## GGAGACGGAAACGCCTCC ((((.((....)).))))
[1]
  folding enthalpy: -48.4 kcal/mol
[2]
  Tm: 51.4 °C

## GGTAGCGAAAGCTAGACC ((((((....)))..)))
[1]
  folding enthalpy: -14.3 kcal/mol
[2]
  Tm: 40.1 °C

## GATCCTCATCAGGATC ((((((....))))))
[1]
  folding enthalpy: -37 kcal/mol
[2]
  Tm: 49.7 °C

## GATCGTGGGGACGATC ((((((....))))))
[1]
  folding enthalpy: -36.2 kcal/mol
[2]
  Tm: 54.3 °C

## GATCGGTCAACCGATC ((((((....))))))
[1]
  folding enthalpy: -39.2 kcal/mol
[2]
  Tm: 57.5 °C

## AGCAGGAAACTGCT (((((....)))))
[1]
  folding enthalpy: -22.8 kcal/mol
[2]
  Tm: 52.7 °C

## GATCCATTCTGGATC ((((((...))))))
[1]
  folding enthalpy: -33.2 kcal/mol
[2]
  Tm: 54.3 °C

## GATTTCGGAAACGGAATC ((((.((....)).))))
[1]
  folding enthalpy: -38.9 kcal/mol
[2]
  Tm: 45 °C

## GCTTGCACGAAAGTGAGC (((..(((....))))))
[1]
  folding enthalpy: -17.3 kcal/mol
[2]
  Tm: 44.4 °C

## GTTTTACGAAAGTAAAC (((.(((....))))))
[1]
  folding enthalpy: -17.4 kcal/mol
[2]
  Tm: 38.7 °C
